Assay results pooled from the literature.
Protocols differ between the studies behind these lines.

SMILES	cell line	effect on	mode	technique	time	setting	IC50 [µM]
CCOc1ccc(C(=O)Nc2ccc(S(N)(=O)=O)c(OC)c2)cc1	RAW264.7	cell growth or viability	–	MTT	48 h	–	> 100
CC1(C)CCC(CN2CCN(c3ccc(C(=O)NS(=O)(=O)c4ccc(NCC5CCOCC5)c([N+](=O)[O-])c4)c(Oc4cnc5[nH]ccc5c4)c3)CC2)=C(c2ccc(Cl)cc2)C1	HL-60	cell growth or viability	–	ATP luminescence	48 h	–	3.04
COc1cc2c3c(n(CCCn4ccnc4)c(=O)c2cc1OC)-c1nc2c(cc1C3=O)OCO2	HL-60	cell growth or viability	–	MTS	72 h	–	> 2
COc1cc2c(NC3CCN(CCCC(=O)NCCCCCCCCCCCC(=O)N[C@H](C(=O)N4C[C@H](O)C[C@H]4C(=O)NCc4ccc(-c5scnc5C)cc4)C(C)(C)C)CC3)nc(N3CCC(F)(F)CC3)nc2cc1OCCCN1CCCC1	22Rv1	cell growth or viability	–	CCK-8	7 days	–	4.1
C#CCOc1ccc(/C=C/c2cc(OC)cc(OC)c2-c2cnnn2C(=O)NCCc2ccccc2)cc1	RAW264.7	NO release	inhibitor	Griess	24 h	LPS-stimulated	11.7
COc1cc2c3c(n(CCCNCCO)c(=O)c2cc1OC)-c1nc2c(cc1C3=O)OCO2	HL-60	cell growth or viability	–	MTS	72 h	–	0.29
C=C(F)C(=O)N1CCN(c2nc(OC[C@@H]3CCCN3C)nc3c2CCN(c2cccc4cccc(Cl)c24)C3)C[C@@H]1CC#N	OV56	cell growth or viability	–	ATP luminescence	–	3D culture	> 1
COc1cc(NC(=O)c2ccccc2[N+](=O)[O-])ccc1S(N)(=O)=O	RAW264.7	cell growth or viability	–	MTT	48 h	–	> 100
CC(C)Oc1ccc(S(=O)(=O)c2ccc(Oc3cc(OCC(N)=O)c(C(=O)C(Cl)Cl)cc3[N+](=O)[O-])cc2)cc1	NCI-H1299	cell growth or viability	–	MTT	72 h	–	0.31
COc1cc(NC(=O)C2=C(C)NC(C)=C(C(=O)Nc3cc(OC)c(Cl)cc3OC)C2c2ccc(O)cc2)c(OC)cc1Cl	Vero	cell growth or viability	–	MTT	–	–	51.8
COc1cc(NC(=O)c2ccccn2)ccc1S(N)(=O)=O	RAW264.7	cell growth or viability	–	MTT	48 h	–	> 100
COc1ccc(NC(=O)C2=C(C)NC(C)=C(C(=O)Nc3ccc(OC)cc3OC)C2c2ccccc2)c(OC)c1	Vero	cell growth or viability	–	MTT	–	–	86.5
CC#CCOc1ccc(/C=C/c2cc(OC)cc(OC)c2-c2cnnn2C(=O)NC(C)C)cc1	RAW264.7	NO release	inhibitor	Griess	24 h	LPS-stimulated	5.5
CCNCCCn1c2c(c3cc(OC)c(OC)cc3c1=O)C(=O)c1cc3c(nc1-2)OCO3	HL-60	cell growth or viability	–	MTS	72 h	–	0.27
C#CCOc1ccc(/C=C/c2cc(OC)cc(OC)c2-c2cnnn2C(=O)NCC)cc1	RAW264.7	NO release	inhibitor	Griess	24 h	LPS-stimulated	10.6
COc1cc(NC(=O)c2cccc(I)c2)ccc1S(N)(=O)=O	RAW264.7	cell growth or viability	–	MTT	48 h	–	> 100
CC(C)c1ccccc1[C@@H]1CCCN1C1CC2(CCN(c3ccc(C(=O)NS(=O)(=O)c4ccc(NC[C@H]5CC[C@](C)(O)CC5)c([N+](=O)[O-])c4)c(Oc4cnc5[nH]ccc5c4)c3)CC2)C1	Maver1	cell growth or viability	–	ATP luminescence	48 h	–	0.00096
